Screening data: PubChem, The Scripps Research Institute Molecular Screening Center
Hits are enriched below; roughly 2.5% of the tested compounds scored in any of these assays.
zfTRPN1 agonist: agonists of zebrafish TRPN1 channel. HEK293 zebrafish TRPN1-YFP, Fluo-8 calcium fluorescence; 100% = response to 87 µM carbachol. activation, % at 3 µM. 220,000 compounds, 0.18% hits. AID 1424;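 active = activation above its plate's cutoff, the mean activation of test wells on that plate plus 3 SD, cut at about 19% in these data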;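 also: 0% = DMSO alone and 100% = 87 µM carbachol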
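Assay system: Zebrafish TRPN1-YFP in HEK293 cells | Incubation: Dye loading 1 h at 37 °C, then 30 min room temperature | Measured by: Kinetic Fluo-8 fluorescence, ex 470-495, em 515-575 nm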
TRPML3 agonist: activates the human TRPML3 channel | Q8TDD5 | HEK293 TRPML3-YFP, Fluo-8 calcium fluorescence; 100% = the carbachol control signal | activation, % at 3 µM | 220,000 compounds, 0.29% hits;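 active = activation above its plate's cutoff, the mean activation of the plate's test wells plus 3 SD, cut at about 12% in these data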;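 also: 0% = DMSO only wells and 100% = carbachol wells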
Target sequence (Q8TDD5 whole entry, looked up): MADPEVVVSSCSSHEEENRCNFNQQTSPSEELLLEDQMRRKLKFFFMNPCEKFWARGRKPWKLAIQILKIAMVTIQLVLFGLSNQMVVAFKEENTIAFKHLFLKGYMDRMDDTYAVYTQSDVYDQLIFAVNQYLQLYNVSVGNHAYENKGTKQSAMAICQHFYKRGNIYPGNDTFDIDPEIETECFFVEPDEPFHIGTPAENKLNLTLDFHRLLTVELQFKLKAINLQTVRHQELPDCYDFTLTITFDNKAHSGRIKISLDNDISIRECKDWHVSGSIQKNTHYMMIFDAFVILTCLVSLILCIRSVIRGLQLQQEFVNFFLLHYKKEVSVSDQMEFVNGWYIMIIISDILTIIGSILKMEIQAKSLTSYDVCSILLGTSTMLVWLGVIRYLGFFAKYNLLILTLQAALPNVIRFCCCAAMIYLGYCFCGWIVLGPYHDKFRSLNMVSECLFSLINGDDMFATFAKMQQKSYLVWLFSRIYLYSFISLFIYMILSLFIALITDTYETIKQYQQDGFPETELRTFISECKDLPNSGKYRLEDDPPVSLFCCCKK
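Material: TRPML3-YFP stable HEK293 cells | Dosing: One concentration, 3 µM nominal, 0.3% DMSO | Timing: 125 s total fluorescence read per well | Technique: Fluo-8 calcium dye fluorescence, ex 470-495, em 515-575 nm | Measure: Percent activation from peak-to-basal fluorescence ratio, scaled between DMSO and carbachol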
OX1R antag-1: antagonists of human orexin 1 receptor. O43613. CHO/OX1R cells, Fluo-8 calcium fluorescence, orexin A. inhibition, % at 5 µM. 330,000 compounds, 0.43% hits. AID 434989;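 active = inhibition above its plate's threshold, mean inhibition of all tested compounds on the plate plus 3 SD, cut at about 37% in these data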;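 also: 0% = orexin A challenge wells and 100% = SB-334867-A antagonist wells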
CHO parental Ca: signal in parental CHO cells, OX1R antagonist counter-screen | inhibition, % at 5.6 µM | AID 463079 | 330,000 compounds, 0.63% hits | parental CHO-K1, ATP-induced calcium, Fluo-8 fluorescence;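 active = inhibition above that plate's mean sample inhibition plus 3 SD, cut at about 26% in these data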;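 also: 0% = ATP-challenged DMSO wells and 100% = DMSO wells without ATP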
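material = parental CHO cells | also added = ATP as calcium-mobilizing challenge | dosing = single point at 5.6 µM | detection = intracellular calcium via Fluo-8 no-wash fluorescent dye | read-out = % inhibition | benchmarks = low control ATP plus DMSO, high control DMSO only | repeats = one well per compound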
OX1R antag-2: antagonists of human orexin 1 receptor (OX1R); O43613; OX1R-expressing cells, FRET antagonist read-out; inhibition, % at 6.6 µM; 330,000 compounds, 1.8% hits; in the data active = inhibition mostly above about 38%, no sharp cut-off; inactive = mostly below about 40%;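 also: 0% = agonist challenge alone and 100% = reference antagonist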
OX1R Ca confirm: confirmation of human orexin 1 receptor antagonists; shares compounds with OX1R antag-1; CHO/OX1R cells, orexin A calcium Fluo-8 fluorescence; inhibition, % at 5 µM; 1,100 compounds, 38% hits; AID 492963; in the data active = inhibition above about 29%;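 also: 0% = agonist challenge alone and 100% = reference antagonist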
CHO Ca triplic: counter-screen: parental CHO calcium response change, triplicate; 1,100 compounds, 9.3% hits; shares compounds with OX1R antag-1; inhibition, % at 5.6 µM; parental CHO-K1, ATP-induced calcium, Fluo-8 fluorescence;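 active = inhibition above a per-plate limit, the mean inhibition of that plate's test compounds plus 3 SD, cut at about 25% in these data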;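 also: 0% = ATP challenge with DMSO and 100% = DMSO without ATP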
OX1R HTRF conf: confirmation of human orexin 1 receptor antagonists, HTRF format; shares compounds with OX1R antag-2; 1,800 compounds, 49% hits; OX1R-expressing cells, HTRF antagonist assay; inhibition, % at 6.6 µM; in the data active = inhibition above about 55%;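 also: CHO cells expressing OX1R stimulated with orexin A at about EC80; 0% = agonist challenge alone and 100% = reference antagonist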
CHO-K1 HTRF: counter-screen for OX1R antagonists: effect in parental CHO-K1 cells; shares compounds with OX1R antag-2; 1,800 compounds, 48% hits; inhibition, % at 6.6 µM; HTRF counterscreen; in the data active = inhibition above about 17%;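 also: 0% = agonist challenge with vehicle and 100% = vehicle alone without agonist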
Numbers without * were called inactive; / = no result given.

SMILES	zfTRPN1 agonist	TRPML3 agonist	OX1R antag-1	CHO parental Ca	OX1R antag-2	OX1R Ca confirm	CHO Ca triplic	others
Cc1ccc(-c2c(C)sc(NC(=O)C3C4CCC(O4)C3C(=O)O)c2C(=O)OC(C)C)cc1 (stereo not given)	1.3	0.2	51.5*	-11.6	77.7*	7.2	3.3	OX1R HTRF conf=60.1*;CHO-K1 HTRF=8.8
COc1cc2cc(C(=O)N/N=C/c3ccc(F)cc3)[nH]c2cc1OC	/	/	29.2	-7.2	67.5*	14.5	2.8	OX1R HTRF conf=73.3*;CHO-K1 HTRF=8.8
CCn1c(SCC(=O)Nc2ccc3c(c2)oc2ccccc23)nnc1-c1ccc(N)cc1	-0.8	0.9	36.5	-3.2	83.8*	37.5*	-21.3	OX1R HTRF conf=41.9;CHO-K1 HTRF=-13.6
COc1ccc(NC(=O)COC(=O)CC2CCCC2)cc1	/	/	-15.9	-6.5	2.3	/	/
COc1ccccc1N1CCN(c2cc(C)nc3nc(C)nn23)CC1	-1.1	-0.2	35.7	-9.9	5.9	-3.1	-4.1
CCOc1ccccc1NC(=O)COC(=O)C(CC(C)C)N1C(=O)C2CC=CCC2C1=O (stereo not given)	-1.0	0.7	32.0	-18.4	60.0*	18.3	-7.8	OX1R HTRF conf=42.7;CHO-K1 HTRF=8.6
CC(=O)c1ccc(N2CCN(C(=O)CCS(=O)(=O)c3ccc4c(c3)CCN4C(C)=O)CC2)cc1	/	/	-22.9	-4.5	12.9	/	/
COc1ccccc1NS(=O)(=O)c1cc([N+](=O)[O-])ccc1N/N=C/c1c[nH]c2ccccc12	1.6	1.3	30.6	21.1	0.8	20.1	23.6
Cn1cnnc1SCC(=O)Nc1nc(-c2ccccc2)cs1	0.3	0.3	42.3*	-11.0	45.4	31.7*	1.7
COc1ccc(/C=C2\Oc3cc(OCC(=O)N4CCC[C@H]4C(=O)O)ccc3C2=O)c(OC)c1OC	/	/	-5.6	-9.7	39.0	/	/
O=C(CSc1ccc(-c2cccs2)nn1)Nc1ccccc1	0.4	0.8	-6.5	1.5	22.1	/	/
CCCSc1nnc(NC(=O)Nc2ccc(F)cc2)s1	5.1	1.7	29.4	9.4	76.7*	9.7	20.8	OX1R HTRF conf=47.6;CHO-K1 HTRF=10.5
Cc1cnc(C(=O)OCC(=O)c2ccc(F)c(F)c2)cn1	/	/	-3.5	-2.2	15.2	/	/
O=C1C(Oc2ccccc2)C(c2cccs2)N1Cc1ccc2c(c1)OCO2 (stereo not given)	-2.2	-0.1	42.7	23.9	11.1	/	/
CCC(=O)c1ccc(OC)c(OC)c1O	0.2	0.5	-12.5	3.3	9.7	/	/
CCn1c(-c2ccccc2Cl)nn(CC(=O)Nc2cc(Cl)ccc2Cl)c1=S	1.6	-0.3	46.4*	-5.5	53.8*	7.6	-5.0	OX1R HTRF conf=49.5;CHO-K1 HTRF=-6.4
CCN(c1ccccc1)S(=O)(=O)c1ccc(C(=O)N2CC(C)CC(C)C2)cc1 (stereo not given)	/	/	-13.3	-3.1	19.9	/	/
CCN1CCN(CCOc2ccc(Cl)cc2)CC1	1.7	0.8	-15.8	-2.1	0.0	/	/
CCOC(=O)C1=NS(=O)(=O)NC(C)=C1	/	/	-10.7	-0.1	5.6	/	/
C=CCn1c(SCC(=O)Nc2ccc3c(c2)OCO3)nnc1-c1ccccc1	-0.6	-1.4	-21.7	-14.2	47.3	/	/
CC(=O)Nc1ccc(-c2nnc(SCC(=O)Nc3ccc4c(c3)oc3ccccc34)n2C)cc1	1.3	0.7	25.4	12.0	13.1	-0.8	-2.3
CCn1c(SCC(=O)Nc2ccc3c(c2)c2ccccc2n3CC)nnc1-c1ccco1	-1.3	-0.3	64.3*	-22.9	81.4*	35.0*	-10.3	OX1R HTRF conf=83.3*;CHO-K1 HTRF=2.7
O=C(Nc1ccc(S(=O)(=O)NCc2ccco2)cc1)c1ccc2ccccc2n1	-0.3	-0.5	30.4	19.8	45.0*	36.7*	7.1	OX1R HTRF conf=65.7*;CHO-K1 HTRF=10.2
N#C/C(=N\Nc1ccc(Cl)cc1)C(=N)N1CCCCCC1	1.7	0.3	24.4	10.6	17.3	-3.1	-1.6
CCCOP(=O)(OCCC)C(Nc1ccc(C(C)C)cc1)c1ccc([N+](=O)[O-])cc1 (stereo not given)	0.8	0.3	54.5*	-6.4	1.8	-1.8	-26.9
SMILES	zfTRPN1 agonist	TRPML3 agonist	OX1R antag-1	CHO parental Ca	OX1R antag-2	OX1R Ca confirm	CHO Ca triplic	others
COc1cccc(C(=O)Nc2cccc(-c3nnc(-c4ccccc4)o3)c2)c1	/	/	43.8	1.6	14.5	-0.1	-13.2
Cn1c2c(c(=O)n1-c1ccccc1)CSCC2	/	/	-6.4	-5.3	21.2	/	/
CCc1ccc(NC(=O)CN2CCCN(S(=O)(=O)c3ccc(F)cc3)CC2)cc1	/	/	-28.9	-13.0	21.5	/	/
O=C(CN(C(=O)c1ccccc1Cl)C1CCCCC1)Nc1ccc(Cl)c([N+](=O)[O-])c1	0.4	-0.1	35.9	11.5	18.4	19.6	6.2
CC(=O)NC(Cc1c[nH]c2ccccc12)C(=O)N/N=C/c1ccccc1 (stereo not given)	0.1	0.3	64.3*	2.0	72.9*	35.5*	-1.1	OX1R HTRF conf=72.2*;CHO-K1 HTRF=-0.5
Cc1cc(C)cc(CSCC(=O)N/N=C/c2ccc(OCC(=O)NCc3ccco3)cc2)c1	0.2	0.2	50.3*	-19.6	58.5*	31.8*	-2.0	OX1R HTRF conf=53.8;CHO-K1 HTRF=6.8
C=CCn1c(SCC(=O)Nc2cc3oc4ccccc4c3cc2OC)nnc1-c1cnccn1	-1.1	-0.6	57.2*	-11.8	90.8*	65.7*	-7.0	OX1R HTRF conf=90.5*;CHO-K1 HTRF=3.4
CCN(C(=O)COC(=O)/C=C/c1ccccc1)C1CCCCC1	-1.0	-0.5	-31.1	-17.1	14.7	/	/
O=C(Nc1nncs1)c1ccc2c(c1)OCO2	/	/	-7.1	9.6	2.1	/	/
O=C(N(c1ccccc1)c1ccccc1)N(c1ccccc1)c1ccccc1	0.0	-0.3	-9.5	-16.9	7.7	/	/
O=C(Nc1c2c(nn1-c1ccccc1)CS(=O)(=O)C2)c1ccccc1C(F)(F)F	/	/	-17.2	-4.6	13.1	/	/
CCC(=O)NCCCNc1nc2c(C)cccc2cc1C#N	-0.5	-0.1	-21.5	-11.7	15.9	/	/
COc1cc2cc(C(=O)N/N=C/c3ccccc3Cl)[nH]c2cc1OC	/	/	29.9	-29.4	75.9*	17.5	-9.7	OX1R HTRF conf=89.3*;CHO-K1 HTRF=13.5
CC(=O)Nc1ccc(NC(=O)C(C)OC(=O)COc2ccc(Nc3ccccc3)cc2)cc1 (stereo not given)	/	/	41.4*	-9.7	30.7*	32.9*	-1.1	OX1R HTRF conf=24.1;CHO-K1 HTRF=4.6
O=C(Nc1ccc2c(c1)N(S(=O)(=O)c1cccs1)CCC2)c1c(F)cccc1F	/	/	19.9	-2.5	68.6*	37.2*	0.8	OX1R HTRF conf=65.8*;CHO-K1 HTRF=3.2
COc1cccc(C(=O)N=c2sc3cc(S(C)(=O)=O)ccc3n2C)c1	1.2	0.7	30.3	5.8	56.5	20.3	6.3
